From ChEMBL document CHEMBL4627411, “Novel Piperidinyl-Azetidines as Potent and Selective CCR4 Antagonists Elicit Antitumor Response as a Single Agent and in Combination with Checkpoint Inhibitors” (J Med Chem, 2020) come the findings set out here.

Data set [1] has as its target T1, C-C chemokine receptor type 4 (Homo sapiens, UniProt P51679).
T1 sequence (P51679 whole entry): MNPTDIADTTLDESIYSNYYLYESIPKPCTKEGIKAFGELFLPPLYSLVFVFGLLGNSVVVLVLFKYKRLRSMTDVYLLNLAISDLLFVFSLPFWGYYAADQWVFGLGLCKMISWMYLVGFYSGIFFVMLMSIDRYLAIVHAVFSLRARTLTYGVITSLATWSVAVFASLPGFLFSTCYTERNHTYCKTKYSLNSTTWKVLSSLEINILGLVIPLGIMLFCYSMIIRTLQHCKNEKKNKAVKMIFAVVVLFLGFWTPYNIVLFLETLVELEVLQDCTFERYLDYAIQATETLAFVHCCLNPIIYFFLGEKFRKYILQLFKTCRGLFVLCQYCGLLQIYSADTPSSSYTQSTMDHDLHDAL
Nature of the data set: Antagonist activity at human CCR4 expressed in rat chem-5 cells assessed as inhibition of CCL22-induced calcium flux measured at 2.5 secs time interval for 45 secs by calcium 6 dye-based FLIPR assay. The data set is classed as functional, cell-based. The procedure, abridged: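 Primary calcium flux assay for CCR4 antagonism, run in the absence of serum.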
In general terms: Calcium flux is commonly read through the fluorescence of an indicator in the cells.

A short description of data set [2]: Clearance in rat at 0.5 mg/kg, iv. The data set is classed as ADME, organism-based. To be noted: in vivo. The method, boiled down:
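Rat in vivo PK. Single IV dose of 0.5 mg/kg; clearance in mL/min/kg.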

Data set [3] can be described thus: Oral bioavailability in rat at 2 mg/kg. Format: ADME, organism-based. To be noted: in vivo. The procedure, abridged: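 Rat in vivo PK. Oral dose of 2 mg/kg; %F derived.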
Data set [4] can be described thus: Metabolic stability in human hepatocytes assessed as parent compound remaining at 1 uM after 60 mins by LC-MS/MS analysis. The data set is classed as ADME, cell-based, Hepatocyte. To be noted: read-out: Stability. The method, boiled down:
(§1)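 Hepatocytes (human or rat). Compound incubated for 60 min; value is % parent remaining.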

Data set [5] in a line: Metabolic stability in rat hepatocytes assessed as parent compound remaining at 1 uM after 60 mins by LC-MS/MS analysis. Format: ADME, cell-based, Hepatocyte. To be noted: read-out: Stability. The procedure, abridged: as §1
The target in the next data set is Cytochrome P450 2C9 (Homo sapiens, UniProt P11712). Description: Inhibition of CYP2C9 in human liver microsomes using diclofenac sodium salt as substrate incubated for 20 mins in presence of NADPH by LC-MS/MS analysis. Format: ADME.
Sequence of Cytochrome P450 2C9 (P11712 whole entry): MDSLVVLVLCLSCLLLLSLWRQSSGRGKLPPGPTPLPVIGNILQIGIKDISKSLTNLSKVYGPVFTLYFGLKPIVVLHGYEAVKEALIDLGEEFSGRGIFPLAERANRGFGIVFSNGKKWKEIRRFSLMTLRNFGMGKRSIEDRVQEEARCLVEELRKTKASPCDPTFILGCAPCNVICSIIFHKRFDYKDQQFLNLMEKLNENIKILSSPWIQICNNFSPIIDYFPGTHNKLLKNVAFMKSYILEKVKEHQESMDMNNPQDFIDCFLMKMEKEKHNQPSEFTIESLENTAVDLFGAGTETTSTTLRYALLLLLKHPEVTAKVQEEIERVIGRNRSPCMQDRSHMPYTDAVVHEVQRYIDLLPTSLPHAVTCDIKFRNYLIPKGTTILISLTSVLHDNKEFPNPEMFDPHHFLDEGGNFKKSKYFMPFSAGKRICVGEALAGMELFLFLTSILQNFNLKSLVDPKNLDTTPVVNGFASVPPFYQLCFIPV
For a further data set, the target named is Cytochrome P450 2C19 (Homo sapiens, UniProt P33261). Nature of the data set: Inhibition of CYP2C19 in human liver microsomes using S-mephenytoin as substrate incubated for 20 mins in presence of NADPH by LC-MS/MS analysis. Format: ADME.
Sequence of Cytochrome P450 2C19 (P33261 whole entry): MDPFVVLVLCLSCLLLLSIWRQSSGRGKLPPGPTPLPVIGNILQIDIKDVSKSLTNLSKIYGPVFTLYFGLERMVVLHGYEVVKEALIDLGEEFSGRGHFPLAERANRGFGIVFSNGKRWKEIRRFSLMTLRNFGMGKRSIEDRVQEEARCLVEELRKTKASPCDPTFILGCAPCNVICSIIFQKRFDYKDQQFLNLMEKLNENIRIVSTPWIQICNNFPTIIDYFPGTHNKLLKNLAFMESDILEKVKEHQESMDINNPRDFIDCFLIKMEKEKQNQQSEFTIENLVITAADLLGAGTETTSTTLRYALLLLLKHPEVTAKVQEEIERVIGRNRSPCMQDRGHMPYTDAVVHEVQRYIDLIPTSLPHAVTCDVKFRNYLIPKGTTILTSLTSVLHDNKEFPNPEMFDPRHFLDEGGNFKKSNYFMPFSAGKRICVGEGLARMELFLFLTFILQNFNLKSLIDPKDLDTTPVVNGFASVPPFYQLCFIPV
For a further data set, the target named is CYP3A4 (Homo sapiens, UniProt P08684). Description: Ratio of IC50 for time-dependent inhibition of CYP3A4 in human liver microsomes using midazolam hydrochloride as substrate in presence of NADPH to IC50 for time-dependent inhibition of CYP3A4 in human liver microsomes using midazolam hydrochloride as substrate absence of NADPH. To be noted: probe midazolam hydrochloride, read-out: Ratio IC50. In general terms: Liver microsomes are vesicles of endoplasmic reticulum, rich in cytochrome P450 enzymes.
Sequence of CYP3A4 (P08684 whole entry): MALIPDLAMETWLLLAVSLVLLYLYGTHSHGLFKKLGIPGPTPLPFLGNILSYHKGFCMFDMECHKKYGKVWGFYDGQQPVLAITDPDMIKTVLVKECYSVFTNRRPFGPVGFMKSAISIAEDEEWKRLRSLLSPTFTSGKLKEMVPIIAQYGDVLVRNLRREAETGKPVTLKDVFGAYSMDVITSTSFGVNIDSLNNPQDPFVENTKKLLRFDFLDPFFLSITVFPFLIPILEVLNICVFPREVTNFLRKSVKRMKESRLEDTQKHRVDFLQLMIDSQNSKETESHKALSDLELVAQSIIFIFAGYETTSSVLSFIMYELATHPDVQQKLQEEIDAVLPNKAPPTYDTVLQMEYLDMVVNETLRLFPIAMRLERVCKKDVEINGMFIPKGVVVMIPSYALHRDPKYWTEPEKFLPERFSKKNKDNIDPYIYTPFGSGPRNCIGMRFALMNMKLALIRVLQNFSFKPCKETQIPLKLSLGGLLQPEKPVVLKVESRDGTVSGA

A further data set has as its target Cytochrome P450 3A4 (Homo sapiens, UniProt P08684). Nature of the data set: Inhibition of CYP3A4 in human liver microsomes using midazolam hydrochloride as substrate incubated for 20 mins in presence of NADPH by LC-MS/MS analysis. The data set is classed as ADME.
For the next data set, the target named is Cytochrome P450 2D6 (Homo sapiens, UniProt P10635). Nature of the data set: Inhibition of CYP2D6 in human liver microsomes using bufuralol hydrochloride salt as substrate incubated for 20 mins in presence of NADPH by LC-MS/MS analysis. The data set is classed as ADME.
Sequence of Cytochrome P450 2D6 (P10635 whole entry): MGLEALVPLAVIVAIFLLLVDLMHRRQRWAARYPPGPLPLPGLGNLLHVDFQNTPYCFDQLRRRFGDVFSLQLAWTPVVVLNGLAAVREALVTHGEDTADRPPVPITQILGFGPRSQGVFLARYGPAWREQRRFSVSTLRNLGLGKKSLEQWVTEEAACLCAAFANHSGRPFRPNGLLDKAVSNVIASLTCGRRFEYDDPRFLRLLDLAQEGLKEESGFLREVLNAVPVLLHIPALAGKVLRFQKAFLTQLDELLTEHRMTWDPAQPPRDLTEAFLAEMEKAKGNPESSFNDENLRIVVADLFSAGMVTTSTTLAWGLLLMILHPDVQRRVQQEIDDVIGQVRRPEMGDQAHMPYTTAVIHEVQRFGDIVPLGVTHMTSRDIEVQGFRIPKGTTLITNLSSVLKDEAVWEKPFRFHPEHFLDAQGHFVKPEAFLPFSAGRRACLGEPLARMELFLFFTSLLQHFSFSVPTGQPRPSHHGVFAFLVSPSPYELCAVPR
The target of a further data set is Cytochrome P450 1A2 (Homo sapiens, UniProt P05177). Nature of the data set: Inhibition of CYP1A2 in human liver microsomes using phenacetin as substrate incubated for 20 mins in presence of NADPH by LC-MS/MS analysis. The data set is classed as ADME.
Sequence of Cytochrome P450 1A2 (P05177 whole entry): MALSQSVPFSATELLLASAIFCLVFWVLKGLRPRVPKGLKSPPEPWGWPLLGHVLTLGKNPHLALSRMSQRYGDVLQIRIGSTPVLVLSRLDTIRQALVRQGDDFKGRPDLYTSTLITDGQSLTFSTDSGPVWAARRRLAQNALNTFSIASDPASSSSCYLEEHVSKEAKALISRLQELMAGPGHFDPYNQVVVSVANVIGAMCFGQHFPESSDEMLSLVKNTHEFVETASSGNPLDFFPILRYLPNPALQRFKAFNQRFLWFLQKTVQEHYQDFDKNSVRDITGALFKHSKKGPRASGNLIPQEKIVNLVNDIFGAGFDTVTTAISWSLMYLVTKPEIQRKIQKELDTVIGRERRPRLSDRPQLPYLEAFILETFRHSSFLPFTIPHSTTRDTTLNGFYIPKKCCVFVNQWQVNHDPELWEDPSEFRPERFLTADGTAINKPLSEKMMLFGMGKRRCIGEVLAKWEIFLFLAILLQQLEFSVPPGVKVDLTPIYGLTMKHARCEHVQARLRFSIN
The test system of the next data set is Cytochrome P450. Description: Induction of CYP450 (unknown origin). Format: ADME, protein assay. To be noted: human.

Sequence of Cytochrome P450 3A4 (P08684 whole entry): as the sequence (P08684 whole entry) above

Broadly, the IC50 is the point on the concentration scale where inhibition reaches its midpoint. Consider `C[C@H](c1ccc(Cl)cc1Cl)n1nc(C#N)c2ncc(N3CC([C@H]4CCCN(Cc5cnc[nH]5)C4)C3)nc21`, for which, in data set [1], the IC50 turned out to be 21 nM.

For `Cc1nn([C@H](C)c2ccc(Cl)cc2Cl)c2nc(N3CC([C@H]4CCCN(CCC(N)=O)C4)C3)cnc12`, the IC50 in data set [1] is 42 nM.

Turning to `Cc1nn([C@H](C)c2ccc(Cl)cc2Cl)c2nc(N3CC(N4CCCCC4)C3)cnc12`, the IC50 in data set [1] is more than 5000 nM.

Turning to `Cc1nn([C@H](C)c2ccc(Cl)cc2Cl)c2nc(N3CC([C@H]4CCCN(CCNC(=O)C(C)C)C4)C3)cnc12`, the IC50 in data set [1] stood at 18 nM.

`C[C@H](c1ccc(Cl)cc1Cl)n1nc(C#N)c2ncc(N3CC([C@H]4CCCN(CCC(F)(F)F)C4)C3)nc21`: in data set [1], the IC50 is 370 nM.

`Cc1nn([C@H](C)c2ccc(Cl)cc2Cl)c2nc(N3CC([C@H]4CCCN(CCS(C)(=O)=O)C4)C3)cnc12`: the IC50 in data set [1] worked out at 77 nM.

Consider `C[C@H](c1ccc(Cl)cc1Cl)n1nc(C#N)c2ncc(N3CC([C@H]4CCCN(CCC#N)C4)C3)nc21`, for which, in [1], the IC50 came out at 28 nM.

Regarding `Cc1nn([C@H](C)c2ccc(Cl)cc2Cl)c2nc(N3CC([C@H]4CCCN(CCS(N)(=O)=O)C4)C3)cnc12`, the IC50 in data set [1] amounted to 84 nM.

`Cc1nn([C@H](C)c2ccc(Cl)cc2Cl)c2nc(N3CC([C@H]4CCCN(CCC(=O)O)C4)C3)cnc12`: the IC50 in data set [1] was 91 nM.

Consider `C[C@H](c1ccc(Cl)cc1Cl)n1nc(C#N)c2ncc(N3CC([C@H]4CCCN(CC#N)C4)C3)nc21`, for which the IC50 in data set [1] was 1470 nM.

As to `CCOC(=O)CN1CCCC(C2CN(c3cnc4c(C)nn([C@H](C)c5ccc(Cl)cc5Cl)c4n3)C2)C1` (stereo partly drawn), the IC50 in data set [1] stood at 596 nM.

As a reminder, the clearance is a measure of how efficiently the substance is removed, as volume per time. A word on the bioavailability: it is the share of a dose that reaches the circulation, judged against a reference dose that is usually intravenous. `Cc1nn([C@H](C)c2ccc(Cl)cc2Cl)c2nc(N3CC([C@H]4CCCN(CCNS(C)(=O)=O)C4)C3)cnc12` returned a clearance in [2] of 41.6 mL/min/kg. The IC50 in data set [1] was found to be 29 nM. The compound further had a bioavailability in data set [3] of 11%. Further, the remaining at 1 h, 1 µM in data set [4] turned out to be 85%; in [5] it was 53%.

As for `Cc1nn([C@H](C)c2ccc(Cl)cc2Cl)c2nc(N3CC(CN(C)C)C3)cnc12`, the half-maximal inhibitory concentration (IC50) in [1] was determined as 1370 nM.

As for `C[C@H](c1ccc(Cl)cc1Cl)n1nc(C(=O)N(C)C)c2ncc(N3CC([C@H]4CCCN(CCO)C4)C3)nc21`, in data set [1], the IC50 was found to be 9 nM.

For `C[C@H](c1ccc(Cl)cc1Cl)n1nc(C(N)=O)c2ncc(N3CC([C@H]4CCCN(CCO)C4)C3)nc21`, the clearance in data set [2] was 191 mL/min/kg. Moreover, the IC50 in data set [1] was 8 nM. The same compound came in with a bioavailability in data set [3] of 0%. Moreover, the remaining at 1 h, 1 µM in data set [4] and in data set [5] was 95% throughout.

Take `CCN1CCC(C2CN(c3cnc4c(C)nn([C@H](C)c5ccc(Cl)cc5Cl)c4n3)C2)CC1`: the IC50 in data set [1] is more than 5000 nM.

As for `Cc1nn([C@H](C)c2ccc(Cl)cc2Cl)c2nc(N3CC([C@H]4CCCN(CCO)C4)C3)cnc12`, the clearance in data set [2] came to 32.3 mL/min/kg. Moreover, the IC50 in [1] was 24 nM; on Cytochrome P450 2C9 it was more than 40000 nM; at Cytochrome P450 2C19, more than 40000 nM; at Cytochrome P450 3A4, more than 40000 nM; on Cytochrome P450 2D6, more than 40000 nM; at Cytochrome P450 1A2, more than 40000 nM. Also, in data set [3], the bioavailability was found to be 61%. On CYP3A4, the IC50 shift was 2.6. In addition, the remaining at 1 h, 1 µM in [4] was 87%; in [5] it was 62%. In addition, the Activity result in the data set with Cytochrome P450 was “Not Active”.

Consider `COC(=O)NCCN1CCC[C@H](C2CN(c3cnc4c(C)nn([C@H](C)c5ccc(Cl)cc5Cl)c4n3)C2)C1`, for which the IC50 in data set [1] came to 23 nM.

Turning to `Cc1nn([C@H](C)c2ccc(Cl)cc2Cl)c2nc(N3CC([C@H]4CCCN(CCNS(=O)(=O)C(C)C)C4)C3)cnc12`, the IC50 in [1] turned out to be 31 nM.

In the case of `Cc1nn([C@H](C)c2ccc(Cl)cc2Cl)c2nc(N3CC([C@H]4CCCN(CCCS(C)(=O)=O)C4)C3)cnc12`, the IC50 in data set [1] came out at 22 nM.

Take `CC(=O)NCCN1CCC[C@H](C2CN(c3cnc4c(C)nn([C@H](C)c5ccc(Cl)cc5Cl)c4n3)C2)C1`: the clearance in data set [2] amounted to 11 mL/min/kg. For the same compound, the IC50 in data set [1] is 6 nM. In [3], this compound yielded a bioavailability of 13%. In addition, the remaining at 1 h, 1 µM is 94% in [4] and 68% in data set [5].

As to `Cc1nn([C@H](C)c2ccc(Cl)cc2Cl)c2nc(N3CC([C@H]4CCCN(CCCO)C4)C3)cnc12`, in data set [1], the 50% inhibitory concentration (IC50) came out at 37 nM.

For `Cc1nn([C@H](C)c2ccc(Cl)cc2Cl)c2nc(N3CC([C@H]4CCCN(CCC(F)(F)F)C4)C3)cnc12`, the IC50 in [1] was determined as 505 nM.

For `Cc1nn([C@H](C)c2ccc(Cl)cc2Cl)c2nc(N3CC([C@H]4CCCN(CCCC(=O)O)C4)C3)cnc12`, the IC50 in [1] came to 69 nM.

Turning to `C[C@H](c1ccc(Cl)cc1Cl)n1nc(C#N)c2ncc(N3CC([C@H]4CCCN(CCC(=O)O)C4)C3)nc21`, the IC50 in data set [1] worked out at 47 nM.

As to `C[C@H](c1ccc(Cl)cc1Cl)n1nc(C#N)c2ncc(N3CC([C@H]4CCCN(CC(=O)O)C4)C3)nc21`, the 50% inhibitory concentration (IC50) in [1] worked out at 36 nM.

`Cc1nn([C@H](C)c2ccc(Cl)cc2Cl)c2nc(N3CC(C4CCCN(CCS(N)(=O)=O)C4)C3)cnc12` (stereo partly drawn): in data set [1], the IC50 worked out at 121 nM.

Turning to `Cc1nn([C@H](C)c2ccc(Cl)cc2Cl)c2nc(N3CC([C@@H]4CCCN(CCS(N)(=O)=O)C4)C3)cnc12`, in data set [1], the IC50 turned out to be 455 nM.

Take `C[C@H](c1ccc(Cl)cc1Cl)n1nc(C(=O)O)c2ncc(N3CC([C@H]4CCCN(CCO)C4)C3)nc21`: in data set [1], the IC50 was more than 5000 nM.

In the case of `CNC(=O)c1nn([C@H](C)c2ccc(Cl)cc2Cl)c2nc(N3CC([C@H]4CCCN(CCO)C4)C3)cnc12`, the IC50 in data set [1] was determined as 25 nM.
